Results of several laboratories.
Target: Protein kinase C eta type (PRKCH, Homo sapiens, UniProt P24723)

With `CCS(=O)(=O)c1cc2cc(C[C@](O)(CC(C)(C)c3ccc(F)cc3C(N)=O)C(F)(F)F)[nH]c2cn1` the remaining binding was 94% (cell-free assay, competition with immobilised ligand; 1 µM).
The inhibition of `Cn1cncc1C1=CN(c2ncnc3[nH]cnc23)CCS1` is reported as 15.8% (enzyme activity, inhibitor, radiometric; 50 nM).
`CC(=O)c1c(NS(C)(=O)=O)c2cc(-c3ccc(Cl)cc3)c(-c3ccc(Cl)cc3Cl)nc2n(C)c1=O` has a remaining binding of 91% (cell-free assay, competition with immobilised ligand; 1 µM).
`CCN(CC)c1ccc(C2=NNC(=O)CC2C)cc1[N+](=O)[O-]` (stereo not shown) has a remaining activity of 105% (enzyme activity, inhibitor; 10 µM).
`Nc1ncnc2occ(-c3ccc(NC(=O)Nc4cc(C(F)(F)F)ccc4F)cc3)c12` has a remaining signal of 64% (cell-free assay; 20 µM).
`COc1cc(Cl)c(C(=O)N[C@@H](CN[C@H]2CC[C@@H](N)CC2)Cc2ccc(C#N)cc2)cc1-c1ccc(CN[C@H](C)c2ccc(C)cc2)o1` has a remaining activity of 104% (enzyme activity, inhibitor; 1 µM).
`CS(=O)(=O)NCC[C@H](NC(=O)c1cncc2c1cnn2-c1ccc(F)cc1)c1ccnc(S(C)(=O)=O)c1` has a remaining binding of 80% (cell-free assay, competition with immobilised ligand; 1 µM).
The inhibition of `Cn1cnc(Br)c1C1=CN(c2ncnc3[nH]cnc23)CCS1` is reported as 29.7% (enzyme activity, inhibitor, radiometric; 50 nM).
`CNCc1ccccc1-c1csc([C@H](C)Nc2nc(C)nc3cc(OC)c(OC)cc23)c1` gave a remaining binding of 100% (cell-free assay, competition with immobilised ligand; 1 µM).
For `O=C(Nc1cnn(-c2csc(C(=O)NC3COC3)c2)c1)Nc1ccccc1Cl`, the remaining activity was 103% (enzyme activity, inhibitor; 5 µM).
`CC/C(=N\NC(=O)NCc1cccc(O)c1)c1ccc(O)c(C)c1O` has an inhibition of 44.8% (enzyme activity, inhibitor; 0.1 µM).
`COc1cc2ncnc(Nc3ccc(Oc4ccccc4)cc3C)c2cc1OC` has an inhibition of 7% (enzyme activity, inhibitor; 1 µM).
The inhibition of `CCN(CC)CCNC(=O)c1c(C)[nH]c(/C=C2\C(=O)Nc3ccc(F)cc32)c1C` is reported as 4% (enzyme activity, inhibitor; 10 µM).
The remaining signal of `Cc1ccc(NC(=O)c2ccc(C)c(C(F)(F)F)c2)cc1C#Cc1nn(C2CCC(O)CC2)c2ncnc(N)c12` (stereo not shown) is reported as 72% (cell-free assay; 10 µM).
`Cc1ccc(C(=O)NCc2ccsc2)cc1C#Cc1cn(C(C)C)c2ncnc(N)c12` has an activity vs control of 118% (enzyme activity, inhibitor; 1 µM).
`CCCS(=O)(=O)Nc1ccc(F)c(C(=O)c2c[nH]c3ncc(-c4ccc(Cl)cc4)cc23)c1F` gave an inhibition of < 10% (enzyme activity, inhibitor; 1 µM).
With `COc1cc(-c2cc(-c3ccc(N4CCNCC4)cc3)cnc2C)cc(OC)c1OC` the inhibition was 2% (enzyme activity, inhibitor; 0.1 µM).
`CC(C)(O)c1cncc(-c2nc3ccc(F)cc3n2C2CC2)c1` has a remaining binding of 98% (cell-free assay, competition with immobilised ligand; 1 µM).
For `C[C@@H]1CCN(c2nccc(-c3cnn4ncccc34)n2)C1`, the remaining binding was 83% (binding; 1 µM).
